In ChEMBL document CHEMBL1126742, “Syntheses of 5'-substituted analogues of carbocyclic 3-deazaadenosine as potential antivirals” (J Med Chem, 1993):
Values after ≈ are worked out from the molar mass of the structure shown.

Legend:
L929 [1] = assay: Minimum toxic concentration against vesicular stomatitis virus (L-929 cell line); assay type: functional, Mus musculus
Method in brief: (§1)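 Host-cell toxicity was measured alongside the antiviral test. MTC is the lowest concentration of test compound giving a 50% reduction in percent survival of viable host cells.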

L929 [2] = assay: Inhibitory concentration (reduction in cytopathic effect) against vaccinia virus (L-929 cell line); assay type: functional, cell-based; conditions: Mus musculus
Method in brief: (§2)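 Antiviral activity was scored as inhibition of virus cytopathic effect (CPE) in the named host cells. IC50 is the drug concentration giving a 50% reduction in virus CPE.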

L929 [3] = assay: Inhibitory concentration (reduction in cytopathic effect) against vesicular stomatitis virus (L-929 cell line); assay type: functional, cell-based; conditions: Mus musculus; method in brief: as §2
L929 [4] = assay: Virus rating against vaccinia virus (L-929 cell line); assay type: functional, Mus musculus
Method in brief: (§3)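 The virus rating is computed from CPE-inhibition data by the Huffman and Sidwell method. VR > 1 means definite to moderate activity; VR < 0.5 means no significant activity.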

L929 [5] = assay: Minimum toxic concentration against vaccinia virus (L-929 cell line); assay type: functional, Mus musculus; method in brief: as §1
L929 [6] = assay: Virus rating against vesicular stomatitis virus (L-929 cell line); assay type: functional, Mus musculus; method in brief: as §3
LLC-MK2 [7] = assay: Inhibitory concentration (reduction in cytopathic effect) against yellow fever virus (MK2 cell line); assay type: functional, cell-based, Cercopithecidae; conditions: Macaca mulatta; method in brief: as §2
LLC-MK2 [8] = assay: Minimum toxic concentration against yellow fever virus (MK2 cell line); assay type: functional, Cercopithecidae; method in brief: as §1
LLC-MK2 [9] = assay: Virus rating against yellow fever virus (MK2 cell line); Evaluated by plaque reduction assay; assay type: functional, cell-based; conditions: Cercopithecidae
Vero [10] = assay: Virus rating against vaccinia virus (vero cell line); assay type: functional, Chlorocebus sabaeus; method in brief: as §3
Vero [11] = assay: Inhibitory concentration (reduction in cytopathic effect) against vaccinia virus (vero cell line); assay type: functional, cell-based; conditions: Chlorocebus sabaeus; method in brief: as §2
Vero [12] = assay: Minimum toxic concentration against vaccinia virus (vero cell line); assay type: functional, Chlorocebus sabaeus; method in brief: as §1
Vero [13] = assay: Virus rating against vaccinia virus ( vero cell line); assay type: functional, Chlorocebus sabaeus; method in brief: as §3
[14] = test system: Vesicular stomatitis virus; assay: Minimum inhibitory concentration against vesicular stomatitis virus; assay type: functional
Vaccinia virus = assay: Minimum inhibitory concentration against vaccinia virus; assay type: functional; conditions: Orthopoxvirus vaccinia

SMILES	MTC50 (L929 [1]) [µg/mL]	IC50 (L929 [2]) [µg/mL]	IC50 (L929 [3]) [µg/mL]	VR (L929 [4])	MTC50 (L929 [5]) [µg/mL]	VR (L929 [6])	IC50 (LLC-MK2 [7]) [µg/mL]	MTC50 (LLC-MK2 [8]) [µg/mL]	VR (LLC-MK2 [9])	VR (Vero [10])	IC50 (Vero [11]) [µg/mL]	MTC50 (Vero [12]) [µg/mL]	VR (Vero [13])	MIC [14] [µg/mL]	MIC (Vaccinia virus) [µg/mL]
Nc1nccc2c1ncn2[C@@H]1C[C@H](CCl)[C@H](O)C1O (stereo partly drawn)	283	32 (≈ 113 µM)	88 (≈ 311 µM)	0.6	90	0.4	–	–	–	–	–	–	–	–	–
OC[C@H]1C[C@@H](n2cnc3cnccc32)C(O)[C@H]1O (stereo partly drawn)	79	7 (≈ 28.1 µM)	49 (≈ 197 µM)	1	249	0.7	70 (≈ 281 µM)	100	Evaluated by plaque reduction assay	–	–	–	–	–	–
NC[C@H]1C[C@@H](n2cnc3c(N)nccc32)C(O)[C@H]1O (stereo partly drawn)	–	–	–	–	–	–	–	–	–	1	18 (≈ 68.4 µM)	320	–	–	–
Nc1nccc2c1ncn2[C@@H]1C[C@H](CBr)[C@H](O)C1O (stereo partly drawn)	320	–	147 (≈ 449 µM)	–	–	0.3	–	–	–	0.6	87 (≈ 266 µM)	320	–	–	–
NC(=O)[C@H]1C[C@@H](n2cnc3c(N)nccc32)C(O)[C@H]1O (stereo partly drawn)	–	–	–	–	–	–	–	–	–	–	32 (≈ 115 µM)	320	0.7	–	–
C[C@H]1C[C@@H](n2cnc3c(N)nccc32)C(O)[C@H]1O (stereo partly drawn)	100	–	100 (≈ 403 µM)	–	–	1	23 (≈ 92.6 µM)	104	Evaluated by plaque reduction assay	1.4	3.1 (≈ 12.5 µM)	100	–	–	–
Nc1nccc2c1ncn2[C@@H]1C[C@H](CO)[C@H](O)C1O (stereo partly drawn)	–	–	–	–	–	–	–	–	–	–	–	–	–	20 (≈ 75.7 µM)	20 (≈ 75.7 µM)
